The subject of experiment [1] is Calf thymus DNA. Put plainly: Binding affinity to calf thymus DNA at 10 uM by circular dichroism assay. It is filed as nucleic-acid assay. Conditions: Bos taurus. The method in brief: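 CD spectra of CT-DNA (100 µM) with compound at 10 µM in Tris–HCl buffer (pH 7.0), 1-cm quartz cell, 200–600 nm; buffer spectrum subtracted.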
For orientation: Circular dichroism is widely used to follow secondary structure.

Experiment [2] is described as follows: Antiproliferative activity against mouse P388D1 cells after 48 hrs by MTT assay. It is filed as functional, cell-based. Conditions: P388D1, 48 h. The method, boiled down:
(§1)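 Cells seeded at 2.5 × 10⁴/well in 1640 complete medium, 37 °C, 5% CO₂, 24 h; compounds added at 100 to 0.01 µM for 48 h; D-Hank's buffer negative control. Cells washed twice with PBS, MTT (0.5 g/L in PBS, in complete medium) 4 h, DMSO to dissolve; absorbance at 492 nm (reference 630 nm). At least three experiments; mean percentage absorbance plotted against concentration.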

The test system of experiment [3] is Calf thymus DNA. Put plainly: Binding affinity to calf thymus DNA assessed as increase of viscosity of DNA solution at 100 uM. It is filed as nucleic-acid assay. To be noted: Bos taurus. The method in brief: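 Ubbelohde viscometry at 25 ± 0.1 °C. CT-DNA 100 µM in Tris–HCl (30 mM, pH 7.5), kept at 4 °C overnight, sonicated 10 min, filtered 0.45 µm. Flow time measured three times per sample and averaged, corrected for buffer. (η/η0)^1/3 plotted versus compound/DNA ratio.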

The test system of experiment [4] is Calf thymus DNA. In words: Binding affinity to calf thymus DNA by fluorescence assay. It is filed as nucleic-acid assay. Conditions: Bos taurus. The method in brief: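 CT-DNA held at 50 µM with compound 1 to 25 µM in Tris–HCl (30 mM, pH 7.5); compound without DNA as control. Solutions ultrasonically shaken 1 day at 25 °C in the dark. Fluorescence read at 350 nm excitation. Scatchard binding constant K_b derived from quenching (F0 vs F1) via Scatchard plot.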

A further experiment concerns HeLa. Put plainly: Antiproliferative activity against human HeLa cells after 48 hrs by MTT assay. The experiment is classed as functional, cell-based. The method in brief:
as §1
(In general: Tetrazolium assays rely on reduction of a dye to a coloured formazan, in cell work by metabolically active cells.)

Calls of active or inactive are those of the source. No cut-off for these calls is given here.

Usually IC50 stands for the concentration that inhibits the measured activity by half. Consider `CN(C)CCN1C(=O)c2cccc3cc(-c4cccs4)cc(c23)C1=O`, for which the result with Calf thymus DNA [1] and with Calf thymus DNA [3] was Active. In addition, the IC50 in experiment [2] stood at 680 nM; with HeLa, 3.1 µM. The compound further returned a Kb in the experiment with Calf thymus DNA [4] of 13.2 ×10⁵ /M.

As for `CN(C)CCN1C(=O)c2cccc3cc(-c4cccc([N+](=O)[O-])c4)cc(c23)C1=O`, the IC50 in experiment [2] stood at 380 nM; in the experiment on HeLa it was 4.7 µM. The Kb in the experiment with Calf thymus DNA [4] was determined as 14.8 ×10⁵ /M.

As for `Cc1ccc(-c2cc3c4c(cccc4c2)C(=O)N(CCN(C)C)C3=O)cc1`, the IC50 is 2190 nM in experiment [2] and 45.8 µM in the experiment on HeLa. Further, the Kb in the experiment on Calf thymus DNA [4] came to 10.8 ×10⁵ /M.

`CN(C)CCN1C(=O)c2cccc3cc(-c4ccc(C(F)(F)F)cc4)cc(c23)C1=O` displayed a Kb in the experiment with Calf thymus DNA [4] of 11.8 ×10⁵ /M.

Consider `CN(C)CCN1C(=O)c2cccc3cc(-c4ccc(F)c(F)c4)cc(c23)C1=O`, for which the IC50 in experiment [2] amounted to 980 nM; in the experiment with HeLa, 5.3 µM. This compound had a Kb in the experiment with Calf thymus DNA [4] of 12.8 ×10⁵ /M.

As for `CN(C)CCN1C(=O)c2cccc3cc(-c4ccccc4)cc(c23)C1=O`, the outcome with Calf thymus DNA [1] and in the experiment on Calf thymus DNA [3] was Active. The IC50 came out at 680 nM in experiment [2] and 5.7 µM with HeLa. This compound came in with a Kb with Calf thymus DNA [4] of 10.8 ×10⁵ /M.

For `CN(C)CCN1C(=O)c2cccc3cc(N)cc(c23)C1=O` [AMONAFIDE], the 50% inhibitory concentration (IC50) in experiment [2] was 680 nM; with HeLa, 6.02 µM. The same compound registered a Kb in the experiment with Calf thymus DNA [4] of 1.05 ×10⁵ /M.

In the experiment on Calf thymus DNA [4], `CN(C)CCN1C(=O)c2cccc3cc(-c4ccc(F)cc4)cc(c23)C1=O` returned a Kb of 12.4 ×10⁵ /M.

The values above are taken from ChEMBL document CHEMBL1641503, “5-Non-amino aromatic substituted naphthalimides as potential antitumor agents: Synthesis via Suzuki reaction, antiproliferative activity, and DNA-binding behavior” (Bioorg Med Chem, 2011).
